Key:
[1] = Antiproliferative activity against human EBC1 cells after 72 hrs by sulforhodamine B assay; conditions: EBC-1, 72 h
[2] = target: Insulin-like growth factor 1 receptor (Homo sapiens) (UniProt P08069); assay: Inhibition of IGF1R (unknown origin) at 1 uM by ELISA method
Summary of the method: (§1)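 Kinase profiling by ELISA kinase assay across a panel of tyrosine kinases, each tested at a single 1.0 µM compound concentration. Read-out is percent inhibition rate.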

[3] = target: Hepatocyte growth factor receptor (Homo sapiens, UniProt P08581); assay: Inhibition of recombinant c-Met (unknown origin) using poly (Glu,Tyr)4:1 substrate incubated for 60 mins by ELISA method
[4] = target: Fibroblast growth factor receptor 2 (Homo sapiens) (UniProt P21802); assay: Inhibition of FGFR2 (unknown origin) at 1 uM by ELISA method; summary of the method: as §1
[5] = target: Proto-oncogene tyrosine-protein kinase Src (Homo sapiens) (UniProt P12931); conditions: at 1 µM
[6] = target: Platelet-derived growth factor receptor alpha (Homo sapiens) (UniProt P16234); assay: Inhibition of PDGFRalpha (unknown origin) at 1 uM by ELISA method; summary of the method: as §1
[7] = target: Vascular endothelial growth factor receptor 2 (Homo sapiens) (UniProt P35968); conditions: at 1 µM
[8] = target: Fibroblast growth factor receptor 1 (Homo sapiens) (UniProt P11362); assay: Inhibition of FGFR1 (unknown origin) at 1 uM by ELISA method; summary of the method: as §1
[9] = target: Receptor tyrosine-protein kinase erbB-4 (Homo sapiens) (UniProt Q15303); assay: Inhibition of ErbB4 (unknown origin) at 1 uM by ELISA method; summary of the method: as §1
[10] = target: Tyrosine-protein kinase receptor UFO (Homo sapiens) (UniProt P30530); assay: Inhibition of AXL (unknown origin) at 1 uM by ELISA method; summary of the method: as §1
[11] = target: Platelet-derived growth factor receptor beta (Homo sapiens) (UniProt P09619); assay: Inhibition of PDGFRbeta (unknown origin) at 1 uM by ELISA method; summary of the method: as §1
[12] = target: ALK tyrosine kinase receptor (Homo sapiens) (UniProt Q9UM73); assay: Inhibition of ALK (unknown origin) at 1 uM by ELISA method; summary of the method: as §1
[13] = target: Vascular endothelial growth factor receptor 1 (Homo sapiens) (UniProt P17948); assay: Inhibition of FLT1 (unknown origin) at 1 uM by ELISA method; summary of the method: as §1
[14] = target: Tyrosine-protein kinase ABL1 (Homo sapiens) (UniProt P00519); conditions: at 1 µM
[15] = target: Macrophage-stimulating protein receptor (Homo sapiens) (UniProt Q04912); assay: Inhibition of RON (unknown origin) at 1 uM by ELISA method; summary of the method: as §1
[16] = target: Macrophage-stimulating protein receptor (Homo sapiens) (UniProt Q04912); assay: Inhibition of RON (unknown origin) at 0.1 uM by ELISA method
[17] = target: Tyrosine-protein kinase receptor UFO (Homo sapiens) (UniProt P30530); assay: Inhibition of AXL (unknown origin) at 0.1 uM by ELISA method
[18] = target: Fibroblast growth factor receptor 1 (Homo sapiens) (UniProt P11362); conditions: 10 nM

Nc1c(Oc2ccc(NC(=O)C3(C(=O)Nc4ccc(F)cc4)CC3)cc2F)ccnc1NC(=O)CCl
IC50 [1]: < 10 µM

O=C(Nc1ccc(Oc2nc3c([nH]c(=O)n3CCN3CCNCC3)c3ncccc23)c(F)c1)c1cccn(-c2ccc(F)cc2)c1=O
IC50 [1]: > 50 µM

Nc1ncnc2c1c(-c1cccc(OCc3ccccc3)c1)cn2C1CC(CN2CCC2)C1 (stereo not drawn)
inhibition [2]: 56.6%

O=C(Nc1ccc(F)cc1)C1(C(=O)Nc2ccc(Oc3ccnc4c3nc3n4CCCC3)c(F)c2)CC1
IC50 [3]: 0.26 µM | IC50 [1]: > 10 µM

Nc1nccc(Oc2ccc(NC(=O)C3(C(=O)Nc4ccc(F)cc4)CC3)cc2F)c1NCC(=O)O
IC50 [1]: < 10 µM

O=C(Nc1ccc(F)cc1)C1(C(=O)Nc2ccc(Oc3ccnc4[nH]c(=O)[nH]c34)c(F)c2)CC1
inhibition [4]: 37.2% | inhibition [2]: 33.6% | inhibition [5]: 0% | inhibition [6]: 22.6% | IC50 [3]: 0.209 µM | inhibition [7]: 0% | inhibition [8]: 7.4% | inhibition [9]: 24.3% | IC50 [1]: 0.24 µM | inhibition [10]: 41.6% | inhibition [11]: 0% | inhibition [12]: 2.5% | inhibition [13]: 13.3% | inhibition [14]: 0% | inhibition [15]: 43.2%

COc1cc2nccc(Oc3ccc(NC(=O)C4(C(=O)Nc5ccc(F)cc5)CC4)cc3)c2cc1OC
inhibition [16]: 100% | inhibition [17]: 100%

O=C(Nc1ccc(Oc2nc3c([nH]c(=O)n3Cc3ccc(O)cc3)c3ncccc23)c(F)c1)c1cccn(-c2ccc(F)cc2)c1=O
IC50 [1]: > 50 µM

CCN(CC)CCNC(=O)c1c(C)[nH]c(/C=C2\C(=O)Nc3ccc(F)cc32)c1C
inhibition [6]: 68.4% | inhibition [13]: 66.6%

COc1cc(CCc2cc(NC(=O)c3ccc(N4C[C@@H](C)N[C@@H](C)C4)cc3)n[nH]2)cc(OC)c1
inhibition [18]: 95.1%

CN1CCC(Cn2c(=O)[nH]c3c4ncccc4c(Oc4ccc(NC(=O)c5cccn(-c6ccc(F)cc6)c5=O)cc4F)nc32)CC1
IC50 [1]: 19.8 µM

Source: ChEMBL document CHEMBL3352075, “Discovery of potent 1H-imidazo[4,5-b]pyridine-based c-Met kinase inhibitors via mechanism-directed structural optimization” (Bioorg Med Chem Lett, 2015)
